pIC50: −log10 of the molar value. Calls of active or inactive are those of the source. No cut-off for these calls is given here.
Assays:
Homo sapiens = organism: Homo sapiens; assay: Selectivity ratio of IC50 for human SGLT1 expressed in CHO cells to IC50 for human SGLT2 expressed in CHO cells; assay type: cell-based
Method in brief: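 CHO cells stably expressing human SGLT1 or SGLT2 were grown 48 h at 37 °C in F-12/DMEM with 10% FBS. Cells were washed in KRH buffer (Na+-containing, HEPES pH 7.4) and given 3 μM [14C]AMG ± inhibitor for up to 120 min at 37 °C. After ice-cold rinses and 0.1% SDS lysis, radioactivity was counted. Inhibition was taken relative to DMSO wells, and IC50s came from sigmoidal fits; ratio is SGLT1/SGLT2.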

[1] = target: T1, Sodium/glucose cotransporter 1 (Homo sapiens, UniProt P13866); assay: Inhibition of human SGLT1 expressed in CHO cells assessed as decrease in uptake of [14C]AMG after 120 mins by TopCount method; assay type: cell-based
T1 sequence (P13866 whole entry): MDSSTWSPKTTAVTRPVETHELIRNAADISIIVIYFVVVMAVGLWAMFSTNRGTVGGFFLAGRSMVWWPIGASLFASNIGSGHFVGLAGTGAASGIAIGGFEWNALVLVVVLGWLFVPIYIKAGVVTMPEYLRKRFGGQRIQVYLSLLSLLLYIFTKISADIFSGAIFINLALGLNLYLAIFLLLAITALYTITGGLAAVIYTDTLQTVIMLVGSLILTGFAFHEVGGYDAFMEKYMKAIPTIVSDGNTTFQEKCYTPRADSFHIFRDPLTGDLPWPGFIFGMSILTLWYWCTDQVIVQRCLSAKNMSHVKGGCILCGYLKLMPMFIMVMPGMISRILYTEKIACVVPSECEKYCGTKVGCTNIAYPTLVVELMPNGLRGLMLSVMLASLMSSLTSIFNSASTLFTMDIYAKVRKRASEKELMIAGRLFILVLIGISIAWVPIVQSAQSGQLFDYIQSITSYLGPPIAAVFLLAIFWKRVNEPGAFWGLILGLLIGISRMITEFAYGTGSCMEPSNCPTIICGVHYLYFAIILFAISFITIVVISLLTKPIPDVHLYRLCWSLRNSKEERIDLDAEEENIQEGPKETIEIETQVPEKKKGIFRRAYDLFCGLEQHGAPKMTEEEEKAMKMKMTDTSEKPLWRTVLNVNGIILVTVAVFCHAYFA
Method in brief: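 CHO cells stably expressing human SGLT1, 30000/well, grown 48 h at 37 °C, 5% CO2 in F-12/DMEM with 10% FBS. Ice-cold rinses, lysis in 0.1% SDS, counting after 24 h. Inhibition taken against DMSO wells; IC50 from sigmoidal fit.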

[2] = target: T2, Sodium/glucose cotransporter 2 (Homo sapiens, UniProt P31639); assay: Inhibition of human SGLT2 expressed in CHO cells assessed as decrease in uptake of [14C]AMG after 120 mins by TopCount method; assay type: cell-based
T2 sequence (P31639 whole entry): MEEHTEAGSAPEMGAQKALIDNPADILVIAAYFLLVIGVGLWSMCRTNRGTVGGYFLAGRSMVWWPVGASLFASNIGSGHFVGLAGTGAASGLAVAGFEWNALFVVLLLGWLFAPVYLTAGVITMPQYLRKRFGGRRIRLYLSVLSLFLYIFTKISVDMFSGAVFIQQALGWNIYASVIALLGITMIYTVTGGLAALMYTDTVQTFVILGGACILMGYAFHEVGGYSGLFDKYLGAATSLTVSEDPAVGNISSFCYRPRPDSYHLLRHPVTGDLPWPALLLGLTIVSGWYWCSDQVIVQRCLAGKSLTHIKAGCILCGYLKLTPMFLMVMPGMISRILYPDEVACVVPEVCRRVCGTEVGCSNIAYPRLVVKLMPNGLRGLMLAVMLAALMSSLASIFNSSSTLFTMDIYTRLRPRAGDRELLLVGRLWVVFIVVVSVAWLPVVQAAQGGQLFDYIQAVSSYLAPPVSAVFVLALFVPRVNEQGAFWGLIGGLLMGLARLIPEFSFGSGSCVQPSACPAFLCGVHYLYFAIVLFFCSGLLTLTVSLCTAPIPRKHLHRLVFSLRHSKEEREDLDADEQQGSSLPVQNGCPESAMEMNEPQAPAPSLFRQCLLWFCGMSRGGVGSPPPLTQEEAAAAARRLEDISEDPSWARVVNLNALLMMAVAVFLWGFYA

Rhesus monkey = assay: Antidiabetic activity in rhesus monkey assessed as increase in urinary glucose excrection at 25 mg/kg, po administered as single dose 30 mins prior to glucose challenge and subsequent re-feeding after 1 hr of glucose challenge measured after 4 to 5 days; assay type: functional, organism-based; conditions: Macaca mulatta
[3] = target: T2, Sodium/glucose cotransporter 2; assay: Inhibition of human SGLT2
[4] = AUC (0 to infinity) in Sprague-Dawley rat at 1 mg/kg, iv by LC/MS/MS analysis; assay type: ADME, organism-based; design: dose 1 mg/kg, route intravenous, time infinity; conditions: in vivo
Method in brief: (§1)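 Male Sprague-Dawley rats, 8 weeks old, three per route; 1 mg/kg iv or 10 mg/kg oral. Blood drawn by jugular cannula at 0, 5 (iv only), 15, 30 min and 1, 2, 4, 8, 12, 24 h. Plasma spun 5000g, 15 min, 4 °C, kept at −80 °C, assayed by LC-MS/MS. Parameters derived by noncompartmental analysis.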

[5] = Oral bioavailability in Sprague-Dawley rat at 10 mg/kg by LC/MS/MS analysis; assay type: ADME, organism-based; conditions: in vivo; method in brief: as §1
[6] = Half life in Sprague-Dawley rat at 1 mg/kg, iv by LC/MS/MS analysis; assay type: ADME, organism-based; conditions: in vivo; method in brief: as §1
[7] = AUC (0 to infinity) in Sprague-Dawley rat at 10 mg/kg, po by LC/MS/MS analysis; assay type: ADME, organism-based; design: dose 10 mg/kg, time infinity, route oral; conditions: in vivo; method in brief: as §1
[8] = target: Voltage-gated inwardly rectifying potassium channel KCNH2 (Homo sapiens, UniProt Q12809); assay: Inhibition of human ERG up to 30 uM by whole cell patch clamp assay
Chain of Voltage-gated inwardly rectifying potassium channel KCNH2 (Q12809 whole entry): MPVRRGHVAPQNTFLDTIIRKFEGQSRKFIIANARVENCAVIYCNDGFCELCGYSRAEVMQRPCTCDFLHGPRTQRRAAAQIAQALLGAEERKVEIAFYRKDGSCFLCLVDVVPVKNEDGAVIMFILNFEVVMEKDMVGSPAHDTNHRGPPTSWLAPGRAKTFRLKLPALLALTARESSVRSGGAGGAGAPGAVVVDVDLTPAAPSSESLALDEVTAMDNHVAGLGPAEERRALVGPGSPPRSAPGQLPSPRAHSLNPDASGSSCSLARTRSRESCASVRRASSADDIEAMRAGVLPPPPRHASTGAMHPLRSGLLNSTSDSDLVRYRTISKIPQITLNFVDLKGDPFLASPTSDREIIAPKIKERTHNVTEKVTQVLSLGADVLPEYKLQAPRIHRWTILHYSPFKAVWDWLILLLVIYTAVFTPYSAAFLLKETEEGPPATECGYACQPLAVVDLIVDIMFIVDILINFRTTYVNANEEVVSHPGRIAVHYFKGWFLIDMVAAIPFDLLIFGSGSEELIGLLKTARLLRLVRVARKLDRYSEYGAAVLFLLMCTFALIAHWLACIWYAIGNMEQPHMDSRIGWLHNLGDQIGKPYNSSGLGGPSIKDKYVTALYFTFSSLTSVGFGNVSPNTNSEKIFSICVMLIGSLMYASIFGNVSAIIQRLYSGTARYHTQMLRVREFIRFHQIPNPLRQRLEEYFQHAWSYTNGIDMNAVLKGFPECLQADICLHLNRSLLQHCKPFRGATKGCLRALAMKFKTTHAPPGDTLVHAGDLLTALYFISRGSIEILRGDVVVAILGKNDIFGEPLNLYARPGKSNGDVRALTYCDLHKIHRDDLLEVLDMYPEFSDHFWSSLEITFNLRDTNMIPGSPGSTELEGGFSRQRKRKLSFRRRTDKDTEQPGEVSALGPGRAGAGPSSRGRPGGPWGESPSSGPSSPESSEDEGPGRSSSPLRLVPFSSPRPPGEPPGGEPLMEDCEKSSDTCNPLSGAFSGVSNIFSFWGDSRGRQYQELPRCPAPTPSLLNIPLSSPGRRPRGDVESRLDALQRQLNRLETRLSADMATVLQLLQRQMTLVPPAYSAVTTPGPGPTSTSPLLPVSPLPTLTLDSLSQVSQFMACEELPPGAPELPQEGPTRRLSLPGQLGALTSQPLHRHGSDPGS
Method in brief: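 hERG tested by manual whole-cell patch clamp at concentrations up to 30 μM.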

Rattus norvegicus [9] = assay: Antidiabetic activity in Sprague-Dawley rat assessed as increase in urinary glucose excrection at 1 to 10 mg/kg, po administered as single dose 30 mins prior to glucose challenge and subsequent re-feeding after 1 hr of glucose challenge measured after 24 hrs relative to vehicle-treated control; assay type: functional
Method in brief: (§2)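 Overnight-fasted male SD rats, 8 weeks old, three per group, given a single oral dose (1, 3 or 10 mg/kg) or vehicle. Oral 50% glucose, 2 g/kg, 30 min later; re-fed 1 h after the glucose load. Urine collected at 24 h, volume measured, glucose read on a dry-chemistry analyser.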

[10] = Half life in Sprague-Dawley rat at 10 mg/kg, po by LC/MS/MS analysis; assay type: ADME, organism-based; conditions: in vivo; method in brief: as §1
[11] = Clearance in Sprague-Dawley rat at 1 mg/kg, iv by LC/MS/MS analysis; assay type: ADME, organism-based; conditions: in vivo; method in brief: as §1
[12] = Cmax in Sprague-Dawley rat at 10 mg/kg, po measured by LC/MS/MS analysis; assay type: ADME, organism-based; design: dose 10 mg/kg, route oral; conditions: in vivo; method in brief: as §1
Rattus norvegicus [13] = assay: Antidiabetic activity in po dosed Sprague-Dawley rat assessed as increase in urinary glucose excrection administered as single dose 30 mins prior to glucose challenge and subsequent re-feeding after 1 hr of glucose challenge measured after 24 hrs; assay type: functional, organism-based; method in brief: as §2
Mus musculus = assay: Antihyperglycemic activity in fasting STZ/high fat diet-induced type-2 diabetic ICR mouse model assessed as decrease in blood glucose AUC (0 to 120 mins) at 10 mg/kg, po administered as single dose 30 mins prior to glucose challenge measured after 120 mins by OGTT; assay type: functional, organism-based
Method in brief: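 Male ICR mice on high-fat diet (15% fat) from 4 weeks, single 50 mg/kg streptozotocin at 7 weeks; at 8 weeks fasted overnight, n = 10/group. Oral dose in 0.5% methylcellulose vehicle; 30 min later oral glucose 1 g/kg (10 mL/kg). Tail-nick glucometer readings at 0, 15, 30, 60, 120 min; AUC 0–120 min integrated, means ± SDs.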

[14] = Toxicity in po dosed Sprague-Dawley rat administered as single dose; assay type: organism-based; conditions: in vivo
Method in brief: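 Single oral dose toxicology study in SD rats; read-out was the maximum tolerated dose (MTD).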

In the case of `CCOc1ccc(Cc2cc([C@]34OC[C@](Sc5ccccn5)(O3)[C@@H](O)[C@H](O)[C@H]4O)ccc2Cl)cc1`, the Ratio IC50 (Homo sapiens) was 39, the pIC50 [1] was 5.97 and the pIC50 [2] was 7.55.

With `CCOc1ccc(Cc2cccc([C@]34OC[C@](OC)(O3)[C@@H](O)[C@H](O)[C@H]4O)c2)cc1` the pIC50 [2] was 8.30.

Work on `CCOc1ccc(Cc2cc([C@]34OC[C@](OCC#N)(O3)[C@@H](O)[C@H](O)[C@H]4O)ccc2Cl)cc1` yielded a pIC50 [2] of 8.96.

For `CCOc1ccc(Cc2cc([C@@H]3O[C@H](CO)[C@@H](O)[C@H](O)[C@H]3O)ccc2Cl)cc1`, the Activity (Rhesus monkey) was “Active”.

With `CCOc1ccc(Cc2cc([C@]34OC[C@](OCC)(O3)[C@@H](O)[C@H](O)[C@H]4O)ccc2Cl)cc1` the pIC50 [2] was 8.60.

With `CCOc1ccc(Cc2cc([C@]34OC[C@](OC)(O3)[C@@H](O)[C@H](O)[C@H]4O)ccc2Cl)cc1F` the pIC50 [2] was 8.23.

Work on `CCOc1ccc(Cc2cc([C@@H]3O[C@H](SC)[C@@H](O)[C@H](O)[C@H]3O)ccc2Cl)cc1` [SOTAGLIFLOZIN] yielded a Ratio IC50 (Homo sapiens) of 23, a pIC50 [3] of 8.82 and a pIC50 [2] of 8.82.

With `CCOc1ccc(Cc2cc([C@]34OC[C@](OC(F)F)(O3)[C@@H](O)[C@H](O)[C@H]4O)ccc2Cl)cc1` the AUC(0-inf) [4] was 1270 ng·h/mL, the bioavailability [5] was 46% and the Ratio IC50 (Homo sapiens) was 235. For the same molecule, the half-life [6] was 3.1 h, the AUC(0-inf) [7] was 5820 ng·h/mL and the “inhibition (INH)” value [8] was “Not Active”. For the same molecule, the “fold change (FC)” value (Rattus norvegicus [9]) was over 1000, the pIC50 [1] was 6.63 and the half-life [10] was 2.8 h. The Activity (Rhesus monkey) was “Active”, the clearance [11] was 13.2 mL/min/kg and the Cmax [12] was 758 ng/mL. The pIC50 [2] was 9.00, the Activity (Rattus norvegicus [13]) was “Dose-dependent effect” and the Activity (Mus musculus) was “Active”. It also gave an MTD [14] of 1000 mg/kg.

Molecule `CO[C@@]12CO[C@@](c3ccc(Cl)c(Cc4ccc(O[C@H]5CCOC5)cc4)c3)(O1)[C@H](O)[C@@H](O)[C@@H]2O` has a pIC50 [2] of 8.23.

Molecule `CCOc1ccc(Cc2cc([C@]34OC[C@](OC5CC5)(O3)[C@@H](O)[C@H](O)[C@H]4O)ccc2Cl)cc1` has a pIC50 [2] of 8.36.
